Reference: ChEMBL document CHEMBL3526067, “Metabolism of bis(4-fluorobenzyl)trisulfide and its formation of hemoglobin adduct in rat erythrocytes” (Drug Metab Dispos, 2013)

Experiments:
[1] = Drug level in phosphate buffered saline treated with BFBTS at 5 uM at pH 7.4 after 30 mins by LC-MS analysis in presence of GSH; assay type: physicochemical; settings: buffer, pH 7.4, 0.5 h
Procedure, shortened: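 BFBTS 5 μM incubated with GSH 0.5 mM in PBS pH 7.4 for 30 min. Two volumes of acetonitrile added, then HPLC and LC-MS to identify reaction products.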

[2] = Drug metabolism in phosphate buffered saline assessed as BFBDS metabolite formation at 5 uM by HPLC analysis in presence of N-acetyl cysteine; assay type: physicochemical; settings: buffer
[3] = Stability in Sprague-Dawley rat RBC at 5 uM incubated for 1 hr after 5 mM thiol residue blocking agent iodoacetamide challenge by HPLC analysis; assay type: ADME, cell-based; settings: erythrocyte
[4] = system: Blood; assay: Drug metabolism in Sprague-Dawley rat whole blood assessed as p-FBA metabolite formation by HPLC analysis; assay type: ADME, tissue-based
[5] = Stability of compound in phosphate buffered saline at 5 uM after 30 mins by HPLC analysis in presence of cysteine; assay type: physicochemical; settings: buffer, 0.5 h
[6] = Drug metabolism in Sprague-Dawley rat RBC assessed as rapid p-FBM metabolite formation at 50 uM by HPLC analysis; assay type: ADME, cell-based; settings: erythrocyte
Procedure, shortened: (§1)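 BFBTS (final 50 μM) incubated at 37°C with rat RBCs diluted with an equal volume of PBS, for 5, 10, 15, 30, 45 and 60 min. For M2 (p-FBM) and M3 (p-FBA), two volumes of acetonitrile added before HPLC. BFBTS and M1 were extracted by a cited method.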

[7] = Drug metabolism in Sprague-Dawley rat RBC assessed as BFBDS metabolite formation by HPLC analysis; assay type: ADME, cell-based; settings: erythrocyte; procedure, shortened: as §1
[8] = Drug recovery in Sprague-Dawley rat whole blood at 64 uM after 2 hrs by HPLC analysis; assay type: ADME, tissue-based; settings: read-out: Drug recovery
Procedure, shortened: (§2)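 Recovery test: BFBTS 64 μM incubated for 2 h with rat whole blood, plasma (3,000 g, 10 min) or PBS-washed RBCs. Liquid-liquid extraction, then HPLC; recovery compared across the three matrices.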

[9] = system: Blood; assay: Drug metabolism in Sprague-Dawley rat whole blood assessed as p-FBA metabolite formation at 50 uM by UPLC-MS/MS analysis; assay type: ADME, tissue-based
Procedure, shortened: (§3)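 p-FBA in rat whole blood incubated with BFBTS, measured by UPLC-MS. 0.1% formic acid/acetonitrile gradient at 0.2 ml/min, column 25°C. Capillary 3.30 kV, cone 31 V, source 150°C, desolvation 350°C.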

[10] = Drug level in Sprague-Dawley rat RBC treated with BFBDS by HPLC analysis; assay type: ADME, cell-based; settings: erythrocyte
Procedure, shortened: (§4)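 Male Sprague-Dawley rat RBCs (200–220 g rats), washed three times with PBS pH 7.4 and resuspended in PBS, incubated separately with each metabolite. Metabolites confirmed against authentic standards.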

[11] = Drug metabolism in Sprague-Dawley rat RBC assessed as p-FBA metabolite formation at slow rate at 50 uM by HPLC analysis; assay type: ADME, cell-based; settings: erythrocyte; procedure, shortened: as §1
[12] = Half life in Sprague-Dawley rat diluted RBC at 1 uM by HPLC analysis; assay type: ADME, cell-based, Erythrocyte; settings: diluted red blood cells (RBC)
[13] = Drug recovery in Sprague-Dawley rat plasma at 64 uM after 2 hrs by HPLC analysis; assay type: ADME, cell-free; settings: read-out: Drug recovery; procedure, shortened: as §2
[14] = Drug metabolism in phosphate buffered saline assessed as BFBDS metabolite formation at 5 uM by HPLC analysis in presence of GSH; assay type: physicochemical; settings: buffer
[15] = system: Blood; assay: Drug metabolism in Sprague-Dawley rat whole blood assessed as p-FBM metabolite formation at 50 uM by GC/MS analysis; assay type: ADME, tissue-based
[16] = system: Blood; assay: Drug metabolism in Sprague-Dawley rat whole blood assessed as BFBDS metabolite formation by HPLC analysis; assay type: ADME, tissue-based
[17] = Stability of compound in phosphate buffered saline at 5 uM after 30 mins by HPLC analysis in presence of coenzyme A; assay type: physicochemical; settings: buffer, 0.5 h
[18] = Drug metabolism in Sprague-Dawley rat RBC assessed as p-FBM metabolite formation by HPLC analysis; assay type: ADME, cell-based; settings: erythrocyte; procedure, shortened: as §1
[19] = Drug metabolism in Sprague-Dawley rat RBC assessed as p-FBA metabolite formation by HPLC analysis; assay type: ADME, cell-based; settings: erythrocyte; procedure, shortened: as §1
[20] = Drug metabolism in phosphate buffered saline assessed as p-FBM metabolite formation at 5 uM by HPLC analysis in presence of GSH; assay type: physicochemical; settings: buffer
[21] = system: Blood; assay: Drug metabolism in Sprague-Dawley rat whole blood assessed as p-FBM metabolite formation by HPLC analysis; assay type: ADME, tissue-based
[22] = Drug metabolism in phosphate buffered saline assessed as p-FBM metabolite formation at 5 uM by HPLC analysis in presence of cysteine; assay type: physicochemical; settings: buffer
[23] = Drug metabolism in phosphate buffered saline assessed as p-FBM metabolite formation at 5 uM by HPLC analysis in presence of coenzyme A; assay type: physicochemical; settings: buffer
[24] = Half life in Sprague-Dawley rat diluted RBC at 25 uM by HPLC analysis; assay type: ADME, cell-based, Erythrocyte; settings: diluted red blood cells (RBC)
Procedure, shortened: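 BFBTS incubated with diluted rat RBCs (10^8/ml) for 1.5, 3, 5, 10 and 15 min. After extraction, BFBTS measured by HPLC. Half-life from nonlinear regression of concentration-time data; n = 3, means with SD.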

[25] = Drug metabolism in phosphate buffered saline assessed as BFBDS metabolite formation at 5 uM by HPLC analysis in presence of cysteine; assay type: physicochemical; settings: buffer
[26] = system: Blood; assay: Drug metabolism in Sprague-Dawley rat whole blood assessed as BFBDS metabolite formation at 50 uM by GC/MS analysis; assay type: ADME, tissue-based
[27] = Stability of compound in phosphate buffered saline at 5 uM after 30 mins by HPLC analysis in presence of GSH; assay type: physicochemical; settings: buffer, 0.5 h
[28] = Drug level in Sprague-Dawley rat RBC treated with p-FBA by HPLC analysis; assay type: ADME, cell-based; settings: erythrocyte
[29] = Stability of compound in phosphate buffered saline at 5 uM after 30 mins by HPLC analysis in presence of N-acetyl cysteine; assay type: physicochemical; settings: buffer, 0.5 h
[30] = Drug recovery in Sprague-Dawley rat RBC at 64 uM after 2 hrs by HPLC analysis; assay type: ADME, cell-based; settings: erythrocyte; procedure, shortened: as §2
[31] = Drug level in Sprague-Dawley rat RBC treated with p-FBM by HPLC analysis; assay type: ADME, cell-based; settings: erythrocyte; procedure, shortened: as §4
[32] = Drug metabolism in Sprague-Dawley rat RBC assessed as BFBTS formation by HPLC analysis; assay type: ADME, cell-based; settings: erythrocyte; procedure, shortened: as §1
[33] = Drug level in phosphate buffered saline treated with BFBTS at 5 uM by HPLC analysis in presence of GSH; assay type: physicochemical; settings: buffer
[34] = system: Blood; assay: Drug level in Sprague-Dawley rat whole blood treated with BFBTS at 50 uM after 15 mins by HPLC analysis; assay type: ADME, tissue-based; settings: 0.25 h
[35] = system: Blood; assay: Drug level in Sprague-Dawley rat whole blood treated with BFBTS by HPLC analysis; assay type: ADME, tissue-based
[36] = system: Blood; assay: Drug level in Sprague-Dawley rat whole blood treated with BFBTS at 50 uM by GC/MS analysis; assay type: ADME, tissue-based
[37] = Drug metabolism in phosphate buffered saline treated with BFBTS at 5 uM by HPLC analysis in presence of N-acetyl cysteine; assay type: physicochemical; settings: buffer
[38] = Drug metabolism in phosphate buffered saline treated with BFBTS at 5 uM by HPLC analysis in presence of coenzyme A; assay type: physicochemical; settings: buffer
[39] = system: Blood; assay: Retention time in Sprague-Dawley rat whole blood treated with 50 uM Bis(4-fluorobenzyl)trisulfide after 15 mins by HPLC analysis; assay type: ADME, tissue-based; settings: 0.25 h
[40] = Drug level in Sprague-Dawley rat RBC treated with BFBTS by HPLC analysis; assay type: ADME, cell-based; settings: erythrocyte; procedure, shortened: as §4
[41] = Drug metabolism in phosphate buffered saline treated with BFBTS at 5 uM by HPLC analysis in presence of cysteine; assay type: physicochemical; settings: buffer
[42] = system: Blood; assay: Drug level in Sprague-Dawley rat whole blood treated with BFBTS at 50 uM by UPLC-MS/MS analysis; assay type: ADME, tissue-based; procedure, shortened: as §3

N[C@@H](CCC(=O)N[C@@H](CSSCc1ccc(F)cc1)C(=O)NCC(=O)O)C(=O)O
Drug uptake [1]: metabolite_detected

Fc1ccc(CSSSCc2ccc(F)cc2)cc1
Drug metabolism [2]: metabolite_detected | Stability [3]: Stable | Drug metabolism [4]: metabolite_detected | Stability [5]: Unstable | Drug metabolism [6]: metabolite_detected | Drug metabolism [7]: metabolite_detected | remaining at 2 h, 64 µM [8]: 2.54% | Drug metabolism [9]: metabolite_detected | Drug metabolism [10]: metabolite_not_detected | Drug metabolism [11]: metabolite_detected | half-life at 1 µM [12]: < 30 s | remaining at 2 h, 64 µM [13]: 13% | Drug metabolism [14]: metabolite_detected | Drug metabolism [15]: metabolite_detected | Drug metabolism [16]: metabolite_detected | Stability [17]: Unstable | Drug metabolism [18]: metabolite_detected | Drug metabolism [19]: metabolite_detected | Drug metabolism [20]: metabolite_detected | Drug metabolism [21]: metabolite_detected | Drug metabolism [22]: metabolite_detected | Drug metabolism [23]: metabolite_detected | half-life at 25 µM [24]: 24 s | Drug metabolism [25]: metabolite_detected | Drug metabolism [26]: metabolite_detected | Stability [27]: Unstable | Drug metabolism [28]: metabolite_not_detected | Stability [29]: Unstable | Drug recovery [30]: Not Active | Drug metabolism [31]: metabolite_not_detected

Fc1ccc(CS)cc1
Drug metabolism [32]: metabolite_not_detected | Drug metabolism [33]: metabolite_detected | Drug metabolism [7]: metabolite_detected | Drug metabolism [34]: metabolite_detected | Drug metabolism [35]: metabolite_detected | Drug metabolism [10]: metabolite_detected | Drug metabolism [36]: metabolite_detected | Drug metabolism [37]: metabolite_detected | Drug metabolism [38]: metabolite_detected | Drug metabolism [19]: metabolite_detected | Retention_time [39]: 24.66 min | Drug metabolism [40]: metabolite_detected | Drug metabolism [41]: metabolite_detected | Drug metabolism [28]: metabolite_not_detected

O=C(O)c1ccc(F)cc1
Drug metabolism [32]: metabolite_not_detected | Drug metabolism [7]: metabolite_not_detected | Drug metabolism [34]: metabolite_detected | Drug metabolism [35]: metabolite_detected | Drug metabolism [10]: metabolite_detected | Drug metabolism [18]: metabolite_not_detected | Retention_time [39]: 8.15 min | Drug metabolism [40]: metabolite_detected | Drug metabolism [42]: metabolite_detected | Drug metabolism [31]: metabolite_detected

Fc1ccc(CSSCc2ccc(F)cc2)cc1
Drug metabolism [32]: metabolite_not_detected | Drug metabolism [33]: metabolite_detected | Drug metabolism [34]: metabolite_detected | Drug metabolism [35]: metabolite_detected | Drug metabolism [36]: metabolite_detected | Drug metabolism [37]: metabolite_detected | Drug metabolism [18]: metabolite_detected | Drug metabolism [38]: metabolite_detected | Drug metabolism [19]: metabolite_detected | Retention_time [39]: 38.89 min | Drug metabolism [40]: metabolite_detected | Drug metabolism [41]: metabolite_detected | Drug metabolism [28]: metabolite_not_detected | Drug metabolism [31]: metabolite_detected
